Published values pooled from the literature.
Protocols differ between the studies behind these lines.
Target: Serine/threonine-protein kinase 25 (STK25, Homo sapiens, UniProt O00506)

SMILES	effect on	mode	technique	tested at	endpoint	result
Cc1nn(C)cc1-c1nc2c(N3CCN(Cc4ccc(Cl)cc4)CC3)c(Cl)cnc2[nH]1	binding	–	competition with immobilised ligand	1 µM	remaining binding	70%
CC(C)(C)c1cc(C=C(C#N)C#N)cc(Br)c1O	enzyme activity	inhibitor	–	0.5 µM	remaining activity	102%
Nc1ncc(-c2nc(N3CCOCC3)nc(N3CCOCC3)n2)c(C(F)F)n1	binding	–	competition with immobilised ligand	10 µM	remaining binding	93%
COCc1c(-c2cc3cc(C)cc(OC)c3s2)c2c(N)ncnn2c1CN1CCNC(=O)C1	cell-free assay	–	competition with immobilised ligand	1 µM	inhibition	87%
COc1ncccc1-c1cnn2ccc(N3CCN(C(=O)OC(C)C)CC3)nc12	binding	–	competition with immobilised ligand	1 µM	remaining binding	65%
N#CC1(c2ccccn2)CCN(Cc2cc(C(=O)O)c(=O)n3ccccc23)CC1	cell-free assay	–	competition with immobilised ligand	1 µM	remaining binding	100%
Cn1cc(-c2cc(F)cc(N3CCn4c(cc5c4CCCC5)C3=O)c2CO)cc(Nc2ccc(N3CCN(C4COC4)CC3)cn2)c1=O	enzyme activity	inhibitor	–	0.1 µM	inhibition	8%
Cn1cncc1[C@](O)(COc1ccc(C#N)cc1-c1ccc(OC(F)(F)F)cc1)c1ccc(C#N)cc1	cell-free assay	–	competition with immobilised ligand	1 µM	remaining binding	91%
Cn1cc(-c2cccc(N3CCc4c(sc5c4CC(C)(C)C5)C3=O)c2CO)cc(Nc2ccncn2)c1=O	enzyme activity	inhibitor	–	1 µM	inhibition	-13%
O=c1[nH]c2ccccc2n1C1CCN(Cc2ccc(-c3[nH]c4cc5ncnc5cc4nc3-c3ccccc3)cc2)CC1	cell-free assay	–	–	0.5 µM	remaining signal	89.8%
